ChEMBL document CHEMBL2331152, “Multivalent Interactions: Synthesis and Evaluation of Melanotropin Multimers - Tools for Melanoma Targeting” (ACS Med Chem Lett, 2013)
Active and inactive are the calls of the source. No cut-off for these calls is given here.

How the values were obtained:
HEK293 [1] = test: Cytotoxicity against human HEK293 cells assessed as cell viability at 10 uM upto 2 days; format: cell-based; conditions: hek293, 48 h
In short: (§1)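 Cell viability was measured at three concentrations and three incubation times, up to 48 h. Values are expressed as % of untreated control and are the average of three independent experiments run in triplicate.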

HEK293 [2] = test: Cytotoxicity against human HEK293 cells assessed as cell viability at 1 uM upto 48 hrs; format: cell-based; conditions: hek293, 48 h; in short: as §1
HEK293 [3] = test: Drug uptake in human HEK293 cells assessed as localization at cell surface measured after 90 mins of incubation by FM 1-43 dye-microscopy; format: ADME, cell-based
In short: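 Ligands were Cy5-labelled through a triarginine linker and incubated with cells for 90 min. The membrane probe FM 1-43 was added two minutes before image acquisition. Membrane localization was assessed by epifluorescence microscopy.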

HEK293 [4] = test: Drug uptake in human HEK293 cells assessed as localization measured at 3 mins of incubation by FM 1-43 dye-microscopy; format: ADME, cell-based; conditions: hek293, 0.05 h
Melanocortin receptor 4 [5] = target: T1, Melanocortin receptor 4 (Homo sapiens, UniProt P32245); test: Displacement of Eu-NDP-alpha-MSH from human MC4R expressed in HEK293 cells by time resolved fluorescence binding assay relative to multimer 1M; format: cell-based
T1 sequence (P32245 whole entry): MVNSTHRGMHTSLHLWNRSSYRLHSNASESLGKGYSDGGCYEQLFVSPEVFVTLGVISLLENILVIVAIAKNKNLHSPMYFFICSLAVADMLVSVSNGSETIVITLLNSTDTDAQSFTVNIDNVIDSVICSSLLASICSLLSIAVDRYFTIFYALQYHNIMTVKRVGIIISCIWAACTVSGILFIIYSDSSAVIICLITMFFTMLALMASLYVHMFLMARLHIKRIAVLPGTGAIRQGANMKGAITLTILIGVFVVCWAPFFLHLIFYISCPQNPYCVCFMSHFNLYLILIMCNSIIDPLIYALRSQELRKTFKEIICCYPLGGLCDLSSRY
In short: (§2)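 Competition binding on HEK293 cells transfected to overexpress MC4R, against europium-labelled NDP-α-MSH tracer, read by time-resolved fluorescence. IC50 values are averaged from four experiments run in quadruplicate. Relative potency is expressed against the monovalent ligand.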

Melanocortin receptor 4 [6] = target: T1, Melanocortin receptor 4; test: Inhibition of human MC4R expressed in HEK293 cells assessed as cAMP accumulation by chemiluminescent immunoassay; format: functional, cell-based
Melanocortin receptor 4 [7] = target: T1, Melanocortin receptor 4; test: Displacement of Eu-NDP-alpha-MSH from human MC4R expressed in HEK293 cells by time resolved fluorescence binding assay; format: cell-based; in short: as §2

`N=C(N)NCCC[C@H](NC(=O)[C@@H](Cc1ccccc1)NC(=O)[C@H](Cc1cnc[nH]1)NC(=O)CCc1cn(CC(=O)NCC(=O)NC(CCCNC(=O)Cn2cc(CCC(=O)N[C@@H](Cc3cnc[nH]3)C(=O)N[C@H](Cc3ccccc3)C(=O)N[C@@H](CCCN=C(N)N)C(=O)N[C@@H](Cc3c[nH]c4ccccc34)C(N)=O)nn2)(CCCNC(=O)Cn2cc(CCC(=O)N[C@@H](Cc3cnc[nH]3)C(=O)N[C@H](Cc3ccccc3)C(=O)N[C@@H](CCCN=C(N)N)C(=O)N[C@@H](Cc3c[nH]c4ccccc34)C(N)=O)nn2)C(=O)NCCC(N)=O)nn1)C(=O)N[C@@H](Cc1c[nH]c2ccccc12)C(N)=O` was tested, and the Activity (HEK293 [1]) was “Non-toxic” and the Activity (HEK293 [2]) was “Non-toxic”.

For `CCCC[C@H](NC(=O)[C@H](CO)NC(=O)[C@H](Cc1ccc(O)cc1)NC(=O)[C@H](CO)NC(C)=O)C(=O)N[C@@H](CCC(=O)O)C(=O)N[C@@H](Cc1cnc[nH]1)C(=O)N[C@H](Cc1ccccc1)C(=O)N[C@@H](CCCNC(=N)N)C(=O)N[C@@H](Cc1c[nH]c2ccccc12)C(=O)NCC(=O)N[C@@H](CCCCNC(=O)CCCCC[N+]1=C(/C=C/C=C/C=C2/N(C)c3ccccc3C2(C)C)C(C)(C)c2ccccc21)C(=O)N1CCC[C@H]1C(=O)N[C@H](C(N)=O)C(C)C`, the Drug uptake (HEK293 [3]) was “Active” and the Drug uptake (HEK293 [4]) was “Not Active”.

For `CC(=O)NCC(=O)NC(CCCNC(=O)CCNC(=O)C(CCCNC(=O)Cn1cc(CCC(=O)N[C@@H](Cc2cnc[nH]2)C(=O)N[C@H](Cc2ccccc2)C(=O)N[C@@H](CCCNC(=N)N)C(=O)N[C@@H](Cc2c[nH]c3ccccc23)C(N)=O)nn1)(CCCNC(=O)Cn1cc(CCC(=O)N[C@@H](Cc2cnc[nH]2)C(=O)N[C@H](Cc2ccccc2)C(=O)N[C@@H](CCCNC(=N)N)C(=O)N[C@@H](Cc2c[nH]c3ccccc23)C(N)=O)nn1)NC(=O)CNC(=O)Cn1cc(CCC(=O)N[C@@H](Cc2cnc[nH]2)C(=O)N[C@H](Cc2ccccc2)C(=O)N[C@@H](CCCNC(=N)N)C(=O)N[C@@H](Cc2c[nH]c3ccccc23)C(N)=O)nn1)(CCCNC(=O)CCNC(=O)C(CCCNC(=O)Cn1cc(CCC(=O)N[C@@H](Cc2cnc[nH]2)C(=O)N[C@H](Cc2ccccc2)C(=O)N[C@@H](CCCNC(=N)N)C(=O)N[C@@H](Cc2c[nH]c3ccccc23)C(N)=O)nn1)(CCCNC(=O)Cn1cc(CCC(=O)N[C@@H](Cc2cnc[nH]2)C(=O)N[C@H](Cc2ccccc2)C(=O)N[C@@H](CCCNC(=N)N)C(=O)N[C@@H](Cc2c[nH]c3ccccc23)C(N)=O)nn1)NC(=O)CNC(=O)Cn1cc(CCC(=O)N[C@@H](Cc2cnc[nH]2)C(=O)N[C@H](Cc2ccccc2)C(=O)N[C@@H](CCCNC(=N)N)C(=O)N[C@@H](Cc2c[nH]c3ccccc23)C(N)=O)nn1)C(=O)NCCC(=O)N[C@H](CCCNC(=N)N)C(=O)N[C@@H](CCCNC(=N)N)C(=O)N[C@H](CCCNC(=N)N)C(=O)N[C@@H](CCCCNC(=O)CCCCC[N+]1=C(/C=C/C=C/C=C2/N(C)c3ccccc3C2(C)C)C(C)(C)c2ccccc21)C(N)=O` (stereo not given in full), the Drug uptake (HEK293 [3]) was “Active” and the Drug uptake (HEK293 [4]) was “Not Active”.

With `N=C(N)NCCC[C@H](NC(=O)[C@@H](Cc1ccccc1)NC(=O)[C@H](Cc1cnc[nH]1)NC(=O)CCc1cn(CC(=O)NCCCC(CCCNC(=O)Cn2cc(CCC(=O)N[C@@H](Cc3cnc[nH]3)C(=O)N[C@H](Cc3ccccc3)C(=O)N[C@@H](CCCNC(=N)N)C(=O)N[C@@H](Cc3c[nH]c4ccccc34)C(N)=O)nn2)(NC(=O)CNC(=O)Cn2cc(CCC(=O)N[C@@H](Cc3cnc[nH]3)C(=O)N[C@H](Cc3ccccc3)C(=O)N[C@@H](CCCNC(=N)N)C(=O)N[C@@H](Cc3c[nH]c4ccccc34)C(N)=O)nn2)C(=O)NCCC(N)=O)nn1)C(=O)N[C@@H](Cc1c[nH]c2ccccc12)C(N)=O` (stereo not given in full) the fold change (FC) (Melanocortin receptor 4 [5]) was 350 and the Activity (Melanocortin receptor 4 [6]) was “Active”.

For `CC(=O)NCC(=O)NC(CCCNC(=O)CCNC(=O)C(CCCNC(=O)Cn1cc(CCC(=O)N[C@@H](Cc2cnc[nH]2)C(=O)N[C@H](Cc2ccccc2)C(=O)N[C@@H](CCCNC(=N)N)C(=O)N[C@@H](Cc2c[nH]c3ccccc23)C(N)=O)nn1)(CCCNC(=O)Cn1cc(CCC(=O)N[C@@H](Cc2cnc[nH]2)C(=O)N[C@H](Cc2ccccc2)C(=O)N[C@@H](CCCNC(=N)N)C(=O)N[C@@H](Cc2c[nH]c3ccccc23)C(N)=O)nn1)NC(=O)CNC(=O)Cn1cc(CCC(=O)N[C@@H](Cc2cnc[nH]2)C(=O)N[C@H](Cc2ccccc2)C(=O)N[C@@H](CCCNC(=N)N)C(=O)N[C@@H](Cc2c[nH]c3ccccc23)C(N)=O)nn1)(CCCNC(=O)CCNC(=O)C(CCCNC(=O)Cn1cc(CCC(=O)N[C@@H](Cc2cnc[nH]2)C(=O)N[C@H](Cc2ccccc2)C(=O)N[C@@H](CCCNC(=N)N)C(=O)N[C@@H](Cc2c[nH]c3ccccc23)C(N)=O)nn1)(CCCNC(=O)Cn1cc(CCC(=O)N[C@@H](Cc2cnc[nH]2)C(=O)N[C@H](Cc2ccccc2)C(=O)N[C@@H](CCCNC(=N)N)C(=O)N[C@@H](Cc2c[nH]c3ccccc23)C(N)=O)nn1)NC(=O)CNC(=O)Cn1cc(CCC(=O)N[C@@H](Cc2cnc[nH]2)C(=O)N[C@H](Cc2ccccc2)C(=O)N[C@@H](CCCNC(=N)N)C(=O)N[C@@H](Cc2c[nH]c3ccccc23)C(N)=O)nn1)C(=O)NCCC(N)=O` (stereo not given in full), the Activity (HEK293 [1]) was “Non-toxic”, the Activity (HEK293 [2]) was “Non-toxic” and the fold change (FC) (Melanocortin receptor 4 [5]) was 104. For the same compound, the Activity (Melanocortin receptor 4 [6]) was “Active”.

`CN1/C(=C/C=C/C=C/C2=[N+](CCCCCC(=O)NCCCC[C@H](NC(=O)[C@@H](CCCNC(=N)N)NC(=O)[C@H](CCCNC(=N)N)NC(=O)[C@@H](CCCNC(=N)N)NC(=O)CCNC(=O)C(CCCNC(=O)Cn3cc(CCC(=O)N[C@@H](Cc4cnc[nH]4)C(=O)N[C@H](Cc4ccccc4)C(=O)N[C@@H](CCCNC(=N)N)C(=O)N[C@@H](Cc4c[nH]c5ccccc45)C(N)=O)nn3)(CCCNC(=O)Cn3cc(CCC(=O)N[C@@H](Cc4cnc[nH]4)C(=O)N[C@H](Cc4ccccc4)C(=O)N[C@@H](CCCNC(=N)N)C(=O)N[C@@H](Cc4c[nH]c5ccccc45)C(N)=O)nn3)NC(=O)CNC(=O)Cn3cc(CCC(=O)N[C@@H](Cc4cnc[nH]4)C(=O)N[C@H](Cc4ccccc4)C(=O)N[C@@H](CCCNC(=N)N)C(=O)N[C@@H](Cc4c[nH]c5ccccc45)C(N)=O)nn3)C(N)=O)c3ccccc3C2(C)C)C(C)(C)c2ccccc21` (stereo not given in full) was tested, and the Drug uptake (HEK293 [3]) was “Active” and the Drug uptake (HEK293 [4]) was “Not Active”.

With `CC(=O)NCCCC(CCCNC(C)=O)(NC(=O)CNC(=O)Cn1cc(CCC(=O)N[C@@H](Cc2cnc[nH]2)C(=O)N[C@H](Cc2ccccc2)C(=O)N[C@@H](CCCN=C(N)N)C(=O)N[C@@H](Cc2c[nH]c3ccccc23)C(=O)O)nn1)C(=O)NCCC(N)=O` the IC50 (Melanocortin receptor 4 [7]) was 4.9 µM.
